One data set concerns K562. Kind of data set: Growth inhibitory concentration against human chronic myeloid leukemic cells. The format is functional. Summed up:
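K-562 suspension cells (1 × 10^4) exposed to 10 twofold dilutions for 72h at 37°C, 5% CO2; proliferation counted with an electronic cell analyzer (CASY); GI50 reported.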

The nature of data set [1]: Therapeutic index (ratio of CC50 and IC50) was determined; NA denotes ''Not active''. The format is cell-based. Particulars: human, hela; call rule not given here. An outline of the steps: (§1)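 TI computed by dividing mean HeLa CC50 (72h crystal violet cytotoxicity) by mean IC50 from the CVB3 CPE inhibition assay in HeLa cells.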
Another data set has as its system L929. Briefly: Growth inhibitory concentration against mouse fibroblast cells. The format is functional. An outline of the steps: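 L-929 fibroblasts (1 × 10^4) added to 10 twofold dilutions and incubated 72h at 37°C, 5% CO2; growth measured by optical density after methylene blue staining; GI50 reported.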
A further data set has as its system HeLa. Kind of data set: Inhibitory concentration against Coxsackievirus B3 in HeLa cells. The format is functional, cell-based. The following applies: Homo sapiens.
A short description of data set [2]: Cytotoxic concentration against human cervix carcinoma cells. An outline of the steps:
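Confluent HeLa monolayers exposed 72h (37°C, 5% CO2) to twofold serial dilutions in duplicate; cells fixed and stained with crystal violet–formalin, read spectrophotometrically; CC50 = 50% cytotoxic concentration.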

A short description of data set [3]: Therapeutic index (ratio of CC50 and IC50) was determined. The following applies: human, HeLa cells; read-out: TI. The data set is classed as cell-based. Summed up: as §1
Data set [4] in a line: Partition coefficient (logP). The data set is classed as physicochemical. Particulars: octanol/water.

The values that follow come from ChEMBL document CHEMBL1145228, “Anti-coxsackievirus B3 activity of 2-amino-3-nitropyrazolo[1,5-a]pyrimidines and their analogs” (Bioorg Med Chem Lett, 2005).

≈ marks a conversion by molar mass, not a printed value.

Take `CCSC(N)NCc1cc(O)n2nc(N)c([N+](=O)[O-])c2n1` (centres undefined): the GI50 with K562 and in the data set on L929 was over 50 µg/mL in each case. In addition, the TI result in data set [1] was “Not Active”. In the data set on HeLa, this compound yielded an IC50 of over 50 µg/mL. The compound also gave a CC50 in data set [2] of over 50 µg/mL.

`Nc1nn2c(O)cc(CCl)nc2c1[N+](=O)[O-]`: the GI50 in the data set on K562 and with L929 was over 50 µg/mL in each case. For the same compound, the TI result in data set [1] is reported as “Not Active”. This compound displayed an IC50 in the data set on HeLa of over 50 µg/mL. Besides, the CC50 in data set [2] is over 50 µg/mL.

Turning to `Nc1nn2c(O)cc(CN3CCN(CCO)CC3)nc2c1[N+](=O)[O-]`, the GI50 in the data set on K562 and with L929 was over 50 µg/mL in each case. In addition, in data set [1], the TI entry is given as “Not Active”. In the data set with HeLa, this compound had a half-inhibitory concentration (IC50) of over 50 µg/mL. The compound further came in with a CC50 in data set [2] of over 50 µg/mL.

Take `Nc1nn2c(O)cc(CNCCO)nc2c1[N+](=O)[O-]`: the GI50 with K562 and in the data set with L929 was over 50 µg/mL each time. The TI result in data set [1] is given as “Not Active”. Also, in the data set on HeLa, the IC50 is over 50 µg/mL. For the same compound, the CC50 in data set [2] is over 50 µg/mL.

Take `NC(=S)NNCc1cc(O)n2nc(N)c([N+](=O)[O-])c2n1`: the GI50 in the data set on K562 and in the data set on L929 was over 50 µg/mL each time. The TI result in data set [1] is listed as “Not Active”. Further, the half-inhibitory concentration (IC50) with HeLa was over 50 µg/mL. Also, the CC50 in data set [2] was over 50 µg/mL.

Regarding `NC(=NCc1cc(O)n2nc(N)c([N+](=O)[O-])c2n1)SCc1ccccc1`, the GI50 with K562 and in the data set with L929 was over 50 µg/mL in each case. In addition, in data set [1], the TI result was “Not Active”. In the data set on HeLa, the IC50 was over 50 µg/mL. The CC50 in data set [2] was over 50 µg/mL.

`COc1ccc(NNCc2cc(O)n3nc(N)c([N+](=O)[O-])c3n2)cc1`: the figures for the GI50 in the data set with K562 and with L929 were 5.1 µg/mL (≈ 14.8 µM) and over 50 µg/mL, respectively. Besides, the selectivity ratio in data set [3] amounted to 3.8. In the data set with HeLa, this compound had a half-maximal inhibitory concentration (IC50) of 17.5 µg/mL (≈ 50.8 µM). This compound showed a logP in data set [4] of 2.46. This compound also gave a CC50 in data set [2] of 66.3 µg/mL (≈ 192 µM).

Regarding `CCN(CC)C(=O)N1CCN(Cc2cc(O)n3nc(N)c([N+](=O)[O-])c3n2)CC1`, the GI50 in the data set on K562 and in the data set on L929 was over 50 µg/mL in each case. For the same compound, the TI entry in data set [1] is listed as “Not Active”. The compound also returned an IC50 with HeLa of over 50 µg/mL. The same compound displayed a CC50 in data set [2] of over 50 µg/mL.

Consider `Nc1nn2c(O)cc(-c3ccccc3F)nc2c1[N+](=O)[O-]`, for which the GI50 with K562 and with L929 was over 50 µg/mL throughout. Also, in data set [3], the selectivity ratio came to 3.2. The compound further had an IC50 in the data set with HeLa of 20.3 µg/mL (≈ 70.4 µM). The compound further showed a logP in data set [4] of 2.34. Half-maximal cytotoxicity in data set [2] (CC50) was put at 66.5 µg/mL (≈ 230 µM).

For the compound `Nc1nn2c(O)cc(CN3CCN(C(c4ccccc4)c4ccccc4)CC3)nc2c1[N+](=O)[O-]`, the GI50 came out at 9 µg/mL (≈ 19.6 µM) in the data set on K562 and 19.9 µg/mL (≈ 43.3 µM) in the data set with L929. For the same compound, in data set [1], the TI entry is reported as “Not Active”. In the data set with HeLa, the IC50 was over 50 µg/mL. The compound also displayed a logP in data set [4] of 3.73. In data set [2], the CC50 is 14.8 µg/mL (≈ 32.2 µM).

As to `Nc1nn2c(O)cc(CNNCCO)nc2c1[N+](=O)[O-]`, the concentration for 50% growth inhibition (GI50) in the data set with K562 and in the data set on L929 was over 50 µg/mL throughout. In addition, in data set [1], the TI result was “Not Active”. In the data set on HeLa, the IC50 is over 50 µg/mL. In addition, in data set [2], the CC50 was over 50 µg/mL.

For the compound `Nc1nn2c(O)cc(-c3ccc(F)cc3)nc2c1[N+](=O)[O-]`, the GI50 in the data set with K562 and in the data set on L929 was over 50 µg/mL each time. Further, in data set [3], the selectivity ratio is over 2. The compound further had an IC50 with HeLa of 50.3 µg/mL (≈ 174 µM). This compound came in with a logP in data set [4] of 2.34. Also, the CC50 in data set [2] was over 100 µg/mL.

Consider `CCN(CC)C(=S)SCc1cc(O)n2nc(N)c([N+](=O)[O-])c2n1`, for which the values for the GI50 in the data set on K562 and in the data set with L929 were 33.1 µg/mL (≈ 92.9 µM) and over 50 µg/mL, respectively. Besides, in data set [1], the TI entry is “Not Active”. The IC50 in the data set on HeLa was over 50 µg/mL. In data set [4], this compound showed a log partition coefficient (logP) of 3.06. Moreover, the CC50 in data set [2] is over 50 µg/mL.

Take `Nc1nn2c(O)cc(-c3cc([N+](=O)[O-])c(Cl)cc3Cl)nc2c1[N+](=O)[O-]`: the GI50 in the data set on K562 and in the data set with L929 was over 50 µg/mL throughout. In addition, the selectivity ratio in data set [3] was over 25.6. The same compound showed an IC50 with HeLa of 3.94 µg/mL (≈ 10.2 µM). For the same compound, the log partition coefficient (logP) in data set [4] was determined as 2.77. The compound also returned a CC50 in data set [2] of over 100 µg/mL.

With `Nc1nn2c(O)cc(-c3ccccc3)nc2c1[N+](=O)[O-]`, the concentration for 50% growth inhibition (GI50) with K562 and in the data set on L929 was over 50 µg/mL each time. Besides, the selectivity ratio in data set [3] was over 3.4. Moreover, the concentration for half-maximal inhibition (IC50) with HeLa came to 29.6 µg/mL (≈ 109 µM). This compound also registered a logP in data set [4] of 2.54. Moreover, the CC50 in data set [2] is over 100 µg/mL.

Regarding `Nc1nn2c(O)cc(CNNc3ccc(F)cc3)nc2c1[N+](=O)[O-]`, the figures for the GI50 with K562 and in the data set with L929 were 19.7 µg/mL (≈ 59.1 µM) and 41.4 µg/mL (≈ 124 µM), respectively. Moreover, the selectivity ratio in data set [3] is over 17.2. The same compound registered a 50% inhibitory concentration (IC50) in the data set with HeLa of 5.81 µg/mL (≈ 17.4 µM). Also, the logP in data set [4] was 2.65. Besides, the CC50 in data set [2] is over 100 µg/mL.

`NNCc1cc(O)n2nc(N)c([N+](=O)[O-])c2n1`: the values for the GI50 in the data set on K562 and with L929 were 26.5 µg/mL (≈ 111 µM) and 35.2 µg/mL (≈ 147 µM), respectively. Further, in data set [1], the TI result was “Not Active”. For the same compound, the IC50 in the data set on HeLa was determined as 66.5 µg/mL (≈ 278 µM). Also, in data set [4], the logP stood at 0.42. Moreover, in data set [2], the midpoint of cytotoxicity, the CC50, lay at 42.6 µg/mL (≈ 178 µM).

Regarding `Nc1nn2c(O)cc(CNNc3ccc(S(=O)(=O)O)cc3)nc2c1[N+](=O)[O-]`, the GI50 in the data set with K562 and with L929 was over 50 µg/mL throughout. In addition, the TI result in data set [1] is recorded as “Not Active”. Moreover, the IC50 with HeLa was over 50 µg/mL. Also, in data set [2], the CC50 is over 50 µg/mL.
